This note sets out measurements from PubChem BioAssay AID623974 (Vanderbilt High Throughput Screening Facility, 2012).

The target in the test is G protein-activated inward rectifier potassium channel 2 (Homo sapiens) + G protein-activated inward rectifier potassium channel 3 (Homo sapiens) (UniProt P48051+Q92806). The experiment in a line: GIRK2/3 channel activators by patch clamp, confirmation, GIRK activator project, HEK-293 hGIRK2/3, whole-cell voltage clamp, Ba2+-sensitive current (AID 623974). The following applies: HEK-293 hGIRK2/3, whole-cell voltage clamp current; series mostly up to 11 µM. Summed up: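 Assay system – HEK-293 cells stably expressing human GIRK2/3 potassium channels · Doses – compound concentration series fitted by four-parameter logistic curve · Timing – recording 24–72 h post-plating · Detection – whole-cell patch clamp, -70 mV holding, barium subtraction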
(In general: In patch-clamp work, channel activity is measured electrically.)

Each structure is given as a SMILES string. The source made the active and inactive calls. The rule behind the calls is not given here.

G protein-activated inward rectifier potassium channel 2 (Homo sapiens) + G protein-activated inward rectifier potassium channel 3 (Homo sapiens), sequence (P48051 whole entry, looked up): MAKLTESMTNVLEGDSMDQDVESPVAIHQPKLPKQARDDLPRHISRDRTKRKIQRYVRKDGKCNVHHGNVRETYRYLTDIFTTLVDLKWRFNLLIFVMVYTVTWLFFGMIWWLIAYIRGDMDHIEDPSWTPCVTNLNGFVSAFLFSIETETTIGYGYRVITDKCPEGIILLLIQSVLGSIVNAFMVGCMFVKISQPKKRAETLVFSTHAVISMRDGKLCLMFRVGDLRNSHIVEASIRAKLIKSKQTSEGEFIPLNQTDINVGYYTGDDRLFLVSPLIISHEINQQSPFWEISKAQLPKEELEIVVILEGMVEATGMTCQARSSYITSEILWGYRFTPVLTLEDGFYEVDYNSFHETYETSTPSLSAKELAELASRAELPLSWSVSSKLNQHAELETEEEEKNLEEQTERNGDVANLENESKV
G protein-activated inward rectifier potassium channel 2 (Homo sapiens) + G protein-activated inward rectifier potassium channel 3 (Homo sapiens), sequence (Q92806 whole entry, looked up): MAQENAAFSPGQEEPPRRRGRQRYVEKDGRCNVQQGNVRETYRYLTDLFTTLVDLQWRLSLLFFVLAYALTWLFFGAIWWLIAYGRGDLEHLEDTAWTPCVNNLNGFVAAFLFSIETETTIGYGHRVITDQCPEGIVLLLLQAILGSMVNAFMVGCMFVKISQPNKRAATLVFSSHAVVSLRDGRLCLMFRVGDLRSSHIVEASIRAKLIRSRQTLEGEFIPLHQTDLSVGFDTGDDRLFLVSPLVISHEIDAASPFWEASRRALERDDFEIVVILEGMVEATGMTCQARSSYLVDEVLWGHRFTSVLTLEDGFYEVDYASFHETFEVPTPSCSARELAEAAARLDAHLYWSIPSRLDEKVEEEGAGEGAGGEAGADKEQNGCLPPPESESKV

`Cc1cc(NC(=O)Nc2ccc(F)c(F)c2)n(-c2ccccc2)n1`: the result was inactive.
